From ChEMBL document CHEMBL1137344, “Flavonoid dimers as bivalent modulators for P-glycoprotein-based multidrug resistance: synthetic apigenin homodimers linked with defined-length poly(ethylene glycol) spacers increase drug retention and enhance chemosensitivity in resistant cancer cells” (J Med Chem, 2006)
Activity calls are given as the source filed them. The rule behind the calls is not given here.

Assays:
P388 [1] = assay: Antiproliferative activity against P388 cells by ELISA; type: functional, cell-based; settings: Mus musculus
How it was run: (§1)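 MTS/PMS proliferation assay: cells seeded 5000/well in RPMI 1640 with 10% FBS and penicillin/streptomycin at 37 °C, 5% CO2. Drug series added and cells grown 3 days. MTS/PMS added for 2 h at 37 °C, absorbance read at 490 nm. Survival relative to DMSO (0.05%) controls; IC50 from dose-response curves, at least triplicate.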

MDA-MB-435 [2] = assay: Antiproliferative activity against multidrug resistant MDA435/LCC6 cells in presence of 5 uM 1,13-bis[4'-((5,7-dihydroxy)-4H-chromen-4-on-2-yl)phenyl]-1,4,7,10,13-pentaoxatridecane by ELISA; type: functional, cell-based; settings: Homo sapiens
How it was run: (§2)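 Resistant breast cells seeded 2000/well, allowed 24 h attachment, then exposed to anticancer-drug concentration series with or without 5 µM modulator for 4 days. MTS/PMS read at 490 nm after 2 h. IC50 from dose-response curves relative to 0.05% DMSO controls. RF = IC50 without modulator divided by IC50 with modulator.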

MDA-MB-435 [3] = assay: Relative fold, IC50 in absence to presence of 1,13-bis[4'-((5,7-dihydroxy)-4H-chromen-4-on-2-yl)phenyl]-1,4,7,10,13-pentaoxatridecane in multidrug resistant MDA435/LCC6 cells; type: functional, Homo sapiens; how it was run: as §2
MDA-MB-435 [4] = assay: Antiproliferative activity against MDA435/LCC6 cells by ELISA; type: functional, cell-based; settings: Homo sapiens
P388/ADR [5] = assay: Antiproliferative activity against adriamycin resistant P388 cells in presence of 5 uM 1,13-bis[4'-((5,7-dihydroxy)-4H-chromen-4-on-2-yl)phenyl]-1,4,7,10,13-pentaoxatridecane by ELISA; type: functional, cell-based; settings: Mus musculus
How it was run: (§3)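 P388/ADR cells seeded 5000/well in RPMI 1640 with 10% FBS, given drug concentration series with or without 5 µM modulator for 3 days. MTS/PMS added for 2 h at 37 °C, absorbance at 490 nm. IC50 from dose-response curves versus 0.05% DMSO controls. RF = IC50 without modulator / IC50 with modulator.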

MDA-MB-435 [6] = assay: Antiproliferative activity against multidrug resistant MDA435/LCC6 cells by ELISA; type: functional, cell-based; settings: Homo sapiens
How it was run: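 MTS/PMS proliferation assay: cells seeded 2000/well, drugs added after 24 h attachment, growth 4 days in DMEM with 10% FBS at 37 °C, 5% CO2. MTS/PMS added for 2 h, absorbance read at 490 nm. Survival is taken relative to DMSO (0.05%) controls. IC50 is read from dose-response curves, at least triplicate, repeated twice.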

P388 [7] = assay: Relative fold, IC50 in absence to presence of 1,13-bis[4'-((5,7-dihydroxy)-4H-chromen-4-on-2-yl)phenyl]-1,4,7,10,13-pentaoxatridecane in multidrug resistant P388 cells; type: functional, Mus musculus; how it was run: as §3
P388 [8] = assay: Relative fold, IC50 in absence to presence of verapamil in multidrug resistant P388 cells; type: functional, Mus musculus; how it was run: as §3
P388/ADR [9] = assay: Antiproliferative activity against adriamycin resistant P388 cells by ELISA; type: functional, cell-based; settings: Mus musculus; how it was run: as §1
P388/ADR [10] = assay: Antiproliferative activity against adriamycin resistant P388 cells in presence of 5 uM verapamil by ELISA; type: functional, cell-based; settings: Mus musculus; how it was run: as §3
MDA-MB-435 [11] = assay: Effect on P-gp-mediated drug efflux in multidrug resistant MDA435/LCC6 cells assessed as relative fold in intracellular DOX accumulation at 10 uM; type: functional, Homo sapiens
How it was run: (§4)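 Resistant MDA435/LCC6 cells grown to confluence, preincubated 30 min at 37 °C in fresh DMEM with modulator (0–20 µM), then DOX added (final 20 µM) for 2 h at 37 °C. Cells trypsinized, washed in cold PBS, lysed in 0.3 N HCl/50% ethanol, sonicated, centrifuged. Supernatant fluorescence read at ex 470/em 585 nm. Mean ± SD of three independent experiments.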

MDA-MB-435 [12] = assay: Cytotoxicity against MDA435/LCC6 cells at 5 uM; type: functional, cell-based; settings: Homo sapiens
[13] = molecular target: T1, ATP-dependent translocase ABCB1 (Homo sapiens, UniProt P08183); assay: Increase in ATPase activity in human P-gp membrane measured as fold over the basal level in presence of 5 mM MgATP at 100 uM; type: functional, cell membranes
How it was run: (§5)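 Human P-gp membrane (25 µg) incubated at 37 °C with compound (100 µM), verapamil (100 µM), both, Na3VO4 (100 µM) or 0.1% DMSO. Reaction started with 5 mM MgATP, run 40 min at 37 °C. Remaining ATP detected by luciferase luminescence after 20 min at room temperature. Activity is the luminescence drop versus vanadate-treated samples.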

[14] = molecular target: T1, ATP-dependent translocase ABCB1; assay: Inhibition of VP-induced ATPase activity in human P-gp membrane in presence of verapamil; type: functional, cell membranes; parameters: scale not given: the % may be the effect or the level left
P388/ADR [15] = assay: Reversal potency of DOX resistance in P388 ADR cells by MTS assay; type: functional, cell-based; settings: Mus musculus
How it was run: (§6)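 P388/ADR cells: DOX or daunorubicin IC50 by 3-day MTS assay (A490) with modulator at 0–10 µM. Concentration dependence of IC50 used to gauge reversal potency. Typical experiment in triplicate.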

MDA-MB-435 [16] = assay: Reversal potency of vinblastine resistance in multidrug resistant MDA435/LCC6 cells by MTS assay; type: functional; settings: Homo sapiens, in the assay text read “doxorubicin” for “vinblastine”
P388/ADR [17] = assay: Reversal of mitoxantrone resistance in adriamycin resistant P388 cells by MTS assay; type: functional, cell-based; settings: Mus musculus
How it was run: (§7)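 P388/ADR cells in RPMI 1640 with 10% FBS and penicillin/streptomycin, 5000 cells/well. Serial drug concentrations were given with or without modulator (dimers 5 µM, monomers 10 µM; 0.05% DMSO control) and cells grown for 3 days at 37 °C. Read-out was MTS/PMS for 2 h, then A490. IC50 was taken from dose-response curves relative to solvent control; triplicate wells.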

[18] = molecular target: T1, ATP-dependent translocase ABCB1; assay: Increase in VP-induced ATPase activity in human P-gp membrane measured as fold over the basal level in presence of 5 mM MgATP at 100 uM; type: functional, cell membranes; how it was run: as §5
P388/ADR [19] = assay: Effect on P-gp-mediated drug efflux in adriamycin drug resistant P388 cells assessed as DOX accumulation after 30 mins; settings: Mus musculus
MDA-MB-435 [20] = assay: Reversal of cisplatin resistance in multidrug resistant MDA435/LCC6 cells by MTS assay; type: functional, cell-based; settings: Homo sapiens
P388/ADR [21] = assay: Reversal of DOX resistance in P388 ADR cells by MTS assay at 5 uM; type: functional, cell-based; settings: Mus musculus
How it was run: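 P388/ADR cells: 3-day MTS assay of DOX dose-response with modulator at 5 µM, or 10 µM for monomers. Verapamil 5 µM and 0.05% DMSO as controls. IC50 from curves, triplicate points, mean ± SD of three independent experiments.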

MDA-MB-435 [22] = assay: Reversal of vinblastine resistance in multidrug resistant MDA435/LCC6 cells by MTS assay; type: functional, cell-based; settings: Homo sapiens
How it was run: (§8)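 Resistant MDA435/LCC6 cells, 4-day MTS assay of paclitaxel or vinblastine dose-response with dimers at 5 µM or monomers at 10 µM. Verapamil 5 µM as positive control, DMSO 0.05% as solvent control. IC50 from curves, triplicate, some repeated three times and averaged.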

MDA-MB-435 [23] = assay: Reversal of mitoxantrone resistance in multidrug resistant LCC6 cells by MTS assay; type: functional, cell-based; settings: Homo sapiens
How it was run: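 MDA435/LCC6 MDR cells in DMEM with 10% FBS, 2000 cells/well, allowed to attach for 24 h. Anticancer drug was added in serial concentrations with or without modulator (dimers 5 µM, monomers 10 µM; 0.05% DMSO solvent control), then grown for 4 days at 37 °C, 5% CO2. MTS/PMS was added for 2 h and A490 read. Survival was taken relative to DMSO controls; IC60 for DOX, IC50 for the others; triplicate.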

P388/ADR [24] = assay: Reversal of daunorubicin resistance in P388 ADR cells by MTS assay at 5 uM; type: functional, cell-based; settings: Mus musculus; how it was run: as §7
MDA-MB-435 [25] = assay: Effect on P-gp-mediated drug efflux in multidrug resistant MDA435/LCC6 cells assessed as intracellular DOX accumulation at 0 to 10 uM; type: functional, Homo sapiens; how it was run: as §4
P388/ADR [26] = assay: Reversal potency of daunorubicin resistance in P388 ADR cells by MTS assay; type: functional, cell-based; settings: Mus musculus; how it was run: as §6
P388 [27] = assay: Effect on P-gp-mediated drug efflux in P388 cells assessed as DOX accumulation after 30 mins; settings: Mus musculus
MDA-MB-435 [28] = assay: Reversal of paclitaxel resistance in multidrug resistant MDA435/LCC6 cells by MTS assay; type: functional, cell-based; settings: Homo sapiens; how it was run: as §8
MDA-MB-435 [29] = assay: Effect on P-gp-mediated drug efflux in MDA435/LCC6 cells assessed as intracellular DOX accumulation; type: functional, cell-based; settings: Homo sapiens
How it was run: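 Confluent MDA435/LCC6 parent and MDR cells were preincubated with modulator in fresh DMEM for 30 min at 37 °C (range 0–20 µM; 0.05% DMSO control). DOX at 20 µM final was added for 2 h at 37 °C. Cells were trypsinised, washed three times in cold PBS, lysed in 0.3 N HCl/50% ethanol, sonicated and centrifuged. Supernatant DOX fluorescence was read (ex 470, em 585 nm); three independent experiments.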

T1 sequence (P08183 whole entry): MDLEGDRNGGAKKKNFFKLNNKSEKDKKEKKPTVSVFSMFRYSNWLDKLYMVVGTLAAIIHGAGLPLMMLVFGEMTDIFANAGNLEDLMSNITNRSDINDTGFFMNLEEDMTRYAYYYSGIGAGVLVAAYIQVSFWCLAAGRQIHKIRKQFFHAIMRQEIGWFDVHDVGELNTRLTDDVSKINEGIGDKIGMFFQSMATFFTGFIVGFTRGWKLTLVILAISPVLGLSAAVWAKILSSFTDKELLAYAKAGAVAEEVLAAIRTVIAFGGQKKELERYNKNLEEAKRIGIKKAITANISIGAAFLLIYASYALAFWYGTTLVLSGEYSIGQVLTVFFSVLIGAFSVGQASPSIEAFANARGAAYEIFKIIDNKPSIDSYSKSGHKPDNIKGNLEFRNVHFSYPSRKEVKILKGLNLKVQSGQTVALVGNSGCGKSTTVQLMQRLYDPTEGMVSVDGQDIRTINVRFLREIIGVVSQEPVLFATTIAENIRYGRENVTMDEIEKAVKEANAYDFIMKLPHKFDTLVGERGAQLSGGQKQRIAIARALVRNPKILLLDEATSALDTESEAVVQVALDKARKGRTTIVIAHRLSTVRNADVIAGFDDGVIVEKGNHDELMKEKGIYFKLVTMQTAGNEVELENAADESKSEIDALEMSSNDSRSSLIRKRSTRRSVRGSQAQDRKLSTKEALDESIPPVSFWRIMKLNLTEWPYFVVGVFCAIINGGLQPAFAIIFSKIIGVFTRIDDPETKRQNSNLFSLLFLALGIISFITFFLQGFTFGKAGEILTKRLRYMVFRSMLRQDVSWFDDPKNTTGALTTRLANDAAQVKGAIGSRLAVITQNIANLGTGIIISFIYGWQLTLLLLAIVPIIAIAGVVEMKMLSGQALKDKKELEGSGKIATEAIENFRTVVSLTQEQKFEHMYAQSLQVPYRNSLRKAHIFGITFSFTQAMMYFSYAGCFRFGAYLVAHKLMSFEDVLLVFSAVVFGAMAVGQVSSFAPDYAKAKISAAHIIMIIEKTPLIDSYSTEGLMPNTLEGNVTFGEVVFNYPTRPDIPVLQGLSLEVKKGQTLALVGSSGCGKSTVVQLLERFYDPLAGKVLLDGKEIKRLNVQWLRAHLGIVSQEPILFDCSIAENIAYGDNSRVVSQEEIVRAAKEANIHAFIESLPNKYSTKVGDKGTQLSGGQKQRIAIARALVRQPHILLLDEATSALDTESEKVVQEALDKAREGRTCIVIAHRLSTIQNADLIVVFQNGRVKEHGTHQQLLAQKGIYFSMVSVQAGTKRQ

SMILES: COc1cccc2c1C(=O)c1c(O)c3c(c(O)c1C2=O)C[C@@](O)(C(C)=O)C[C@@H]3O[C@H]1C[C@H](N)[C@H](O)[C@H](C)O1 [DAUNORUBICIN]
- IC50 (P388 [1]): 25 nM
- IC50 (MDA-MB-435 [2]): 129 nM
- Ratio IC50 (MDA-MB-435 [3]): 7.6
- IC50 (MDA-MB-435 [4]): 79 nM
- IC50 (P388/ADR [5]): 106 nM
- IC50 (MDA-MB-435 [6]): 977 nM
- Ratio IC50 (P388 [7]): 20
- Ratio IC50 (P388 [8]): 53
- IC50 (P388/ADR [9]): 2110 nM
- IC50 (P388/ADR [10]): 40 nM

SMILES: O=c1cc(-c2ccc(OCCOCCOCCOCCOc3ccc(-c4cc(=O)c5c(O)cc(O)cc5o4)cc3)cc2)oc2cc(O)cc(O)c12
- Activity (MDA-MB-435 [11]): 5.8
- Activity (MDA-MB-435 [12]): inactive
- Activity [13]: 3.3
- Activity [14]: 17%
- IC50 (P388/ADR [15]): 150 nM
- IC60 (MDA-MB-435 [16]): 730 nM
- Activity (P388/ADR [17]): inactive
- Activity [18]: 7.4
- Activity (P388/ADR [19]): Dose-dependent effect
- Activity (MDA-MB-435 [20]): inactive
- IC50 (P388/ADR [21]): 150 nM
- Activity (MDA-MB-435 [22]): Dose-dependent effect
- IC50 (MDA-MB-435 [22]): 0.36 nM
- Activity (MDA-MB-435 [23]): inactive
- IC50 (P388/ADR [24]): 100 nM
- Activity (MDA-MB-435 [25]): 17%
- IC50 (P388/ADR [26]): 100 nM
- Activity (P388 [27]): inactive
- EC50 (MDA-MB-435 [28]): 900 nM
- IC50 (MDA-MB-435 [28]): 4.4 nM
- Activity (MDA-MB-435 [29]): inactive
